Compound activity (PubChem)
FGF22 binding – binders of recombinant human FGF22 by thermal shift. activity (Tm shift, normalised), % at 9.99 µM. Q9HCT0. SYPRO orange fluorescence; percent of sucrose octasulfate shift, DMSO zero. 1.5% of 340,000 active;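 active = mean Tm shift, scaled 0 neutral to 100 positive control, at about 1.3% or above, every replicate too, limit read from the data; inconclusive = no clear call, values can overlap the other calls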
Target sequence (Q9HCT0 whole entry, looked up): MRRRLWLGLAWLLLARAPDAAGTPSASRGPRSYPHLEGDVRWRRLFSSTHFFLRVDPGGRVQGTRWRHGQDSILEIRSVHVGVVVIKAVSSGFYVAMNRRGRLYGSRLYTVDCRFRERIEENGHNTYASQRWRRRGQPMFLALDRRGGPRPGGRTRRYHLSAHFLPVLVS
DENV2 CPE rescue – inhibitors of DENV2 cytopathic effect; DENV2-infected cells, cytopathic effect rescue, plate reader; 1.7% of 350,000 active; AID 651640; CPE inhibition, % at 9.99 µM; in the data active = CPE inhibition above about 20%, passing the limit was not always enough; inconclusive = no clear call, values can overlap the other calls; tested in BHK-21 cells
E-selectin induc – E-selectin induction on HUVECs; HUVEC E-selectin immunofluorescence imaging; normalized: neutral wells 0, TNF-alpha wells 100; AID 686992; activation, % at 7.58 µM; P16581; 0.37% of 260,000 active;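 active = mean E-selectin-positive cell signal at least 10% of the positive control, reached in at least 60% of replicates, without over 20% cell loss; inconclusive = no rule given, readout overlaps actives, possibly toxicity-flagged; inactive = the rest, including those meeting only one limit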
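Test system: HUVEC; input: 3,000 HUVEC/well; measured by: immunofluorescence imaging; read-out: % PE-positive cells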
ERAP1 HTS inh – blocks human ERAP1 aminopeptidase activity | Q9NZ08 | recombinant ERAP1, Leu-AMC fluorescence, 60 min | inhibition, % at 10.7 µM | 0.15% of 340,000 active | AID 652197;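 active = mean replicate inhibition of at least 30%, or all replicates individually reaching that 30% level; inactive = mean below 30% and not every replicate reaching it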
F508del corr – correctors of CFTR F508del function in bronchial epithelial cells. CFBE cells, YFP halide quenching; stimulated with forskolin plus potentiator P3; % fluorescence drop versus neutral controls. activity (quench increase), % at 7.58 µM. 0.36% of 350,000 active. AID 720511;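 active = mean added fluorescence quench of at least 8% versus neutral control, with both replicates also reaching 8%; inconclusive = only one of the mean or replicate conditions met; inactive = mean below 8% and not both replicates reaching 8%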;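 also: cells transiently co-express mutant CFTR-F508del with the halide-sensitive YFP; corrector assay measuring rescue of mutant channel to the surface after 24 h compound exposure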
Each line names hits and unclear results; the compound was inactive in the other large screens; ! = not confirmed by another sample. Rows were chosen to be rich in hits. Some 3.7% of all compounds tested hit in one or more screens of this group.

Oc1c(N=Nc2ccccc2)sc2ccccc12	none (no result: DENV2 CPE rescue, ERAP1 HTS inh)
CCOc1ccc(N(CC(=O)NC2CCCCC2)C(=O)CNC(=O)c2cccs2)cc1	DENV2 CPE rescue 33 (no result: E-selectin induc)
CO[C@H]1CN(C)C(=O)c2ccc(NC(=O)c3cnccn3)cc2OC[C@@H](C)NC[C@H]1C	none (no result: FGF22 binding, DENV2 CPE rescue, ERAP1 HTS inh)
COC(=O)C[C@H](NC(=O)Cn1cc(C)c(=O)[nH]c1=O)C(=O)OC	none
Fc1cccc(F)c1/C=N/Nc1ccccn1	none
CO[C@H]1CN(C)C(=O)c2ccc(NC(=O)c3cnccn3)cc2OC[C@H](C)NC[C@H]1C	DENV2 CPE rescue 53
COC(=O)[C@@H](NC(=O)/C=C/c1ccc(OC)cc1)C(C)C	FGF22 binding 43
O=C(c1cccc(F)c1)N1C[C@H]2[C@@H](c3ccccc31)[C@H](CO)N2C(=O)c1cccc(F)c1	none
C[n+]1ccc(/C=C/c2cccs2)cc1	ERAP1 HTS inh 53 (no result: E-selectin induc)
CC1(C(=O)NS(=O)(=O)Cc2cccc(Cl)c2)CCN1C(=O)c1cccc(F)c1 (stereo not drawn)	none
C[C@@H]1CCCCO[C@H](CN(C)C(=O)Nc2ccc3c(c2)OCO3)[C@@H](C)CN([C@H](C)CO)C(=O)c2cc(NC(=O)c3ccncc3)ccc2O1	none
CCNC(=O)[C@@H]1[C@@H](CO)[C@@H]2Cn3c(ccc(C4=CCCC4)c3=O)[C@@H]2N1C(=O)CC1CC1	none (no result: FGF22 binding)
COc1ccccc1CNC(=O)Nc1nc(C(N)Cc2ccc(Cl)cc2)cs1 (stereo not drawn)	F508del corr 8.3
O=C(CC1S/C(=N/N=C/c2cccs2)NC1=O)Nc1ccc(Cl)cc1 (stereo not drawn)	none
O=C(C[C@H]1CC[C@@H]2[C@H](COC[C@H](O)CN2C(=O)Cc2ccccc2)O1)NC1CCCC1	DENV2 CPE rescue 88.5
C[C@@H]1CN([C@H](C)CO)C(=O)c2cc(NS(=O)(=O)c3cn(C)cn3)ccc2O[C@@H](C)CCCCO[C@H]1CN(C)C(=O)Nc1ccc2c(c1)OCO2	none
CN(C)CC#Cc1cccc(-c2nc(C(=O)N[C@@H]3CCN(Cc4ccccc4)C3)cc3c2[C@H](CCO)N(S(=O)C(C)(C)C)C3)c1 (stereo partly drawn)	DENV2 CPE rescue 48 (no result: E-selectin induc)
O=C(/C=C/c1cccc([N+](=O)[O-])c1)Nc1cccc(NC(=O)c2cccs2)c1	FGF22 binding 1.7 (no result: E-selectin induc)
CC(=O)c1ccc(Nc2c(C)n(C)n(-c3ccccc3)c2=O)cc1	none (no result: E-selectin induc)
COc1ccccc1CNC(=O)C[C@@H]1C[C@@H]2c3cc(NC(=O)c4ccc5c(c4)OCO5)ccc3O[C@@H]2[C@@H](CO)O1	none
CN1CCN(C(=O)C[C@@H]2C[C@@H]3c4cc(NC(=O)NC5CCCCC5)ccc4O[C@@H]3[C@@H](CO)O2)CC1	DENV2 CPE rescue 28.7
O=C(Nc1cccc(-c2nnc(-c3ccco3)o2)c1)c1ccccc1	FGF22 binding 43
CCCN(C)C[C@H]1OCCCC[C@H](C)Oc2ccc(NC(=O)Nc3ccc(C(F)(F)F)cc3)cc2C(=O)N([C@@H](C)CO)C[C@H]1C	none
CCCc1nc2c(C)cc(Br)cn2c1Cc1ccc(OC)cc1C	DENV2 CPE rescue 21 (no result: E-selectin induc)
CCN(CC)CCN(CC(=O)N(C1CCCCC1)C1CCCCC1)C(=O)c1cccnc1	FGF22 binding 43.5 (no result: DENV2 CPE rescue)
Cc1ccc(-c2cc3ccccc3nc2N2CCOCC2)cc1	none (no result: E-selectin induc)
C[C@@H]1CN([C@@H](C)CO)C(=O)c2cc(N(C)C)ccc2O[C@H]1CN(C)C(=O)Nc1ccc(F)cc1	DENV2 CPE rescue 35 (no result: E-selectin induc)
O=[N+]([O-])c1cccc(/C=N/Nc2nc(N3CCOCC3)nc(N3CCOCC3)n2)c1	FGF22 binding 44.3 (no result: E-selectin induc)
C[C@H]1CCCCO[C@@H](CN(C)S(=O)(=O)c2cn(C)cn2)[C@@H](C)CN([C@@H](C)CO)C(=O)c2cc(NS(=O)(=O)c3ccc(Cl)cc3)ccc2O1	DENV2 CPE rescue 47 (no result: E-selectin induc)
COc1ccccc1-c1cnc2c(c1)C(=O)N([C@H](C)CO)C[C@H](C)[C@@H](CN(C)C(=O)c1cccnc1)O2	none
